# Measurements collected from several papers.
# Lines come from different studies, so protocols differ.
# Organism: Plasmodium falciparum
# Effect on: parasite growth
# Method: SYBR Green
SMILES,system,conditions,measurement,value
Cc1cc(Nc2ccc(S(F)(F)(F)(F)F)cc2)n2nc(C(C)(F)F)nc2n1,,72 h,EC50,0.0057 µM
CCN(CC)CCCC(C)Nc1ccnc2cc(Cl)ccc12 (centres unmarked),D6,"72 h, blood stage",IC50,0.00657 µM
O=C(/C=C/c1cn(Cc2cn(-c3ccnc4cc(Cl)ccc34)nn2)c2ccccc12)c1ccccc1,3D7,"5 µM, blood stage",inhibition,-3.08%
O=C1C(NCCc2c[nH]c3ccccc23)=CC2=NCCc3c[nH]c1c32,DD2,blood stage,IC50,0.598 µM
O=C(/C=C/c1cn(Cc2cn(-c3ccnc4cc(Cl)ccc34)nn2)c2ccccc12)c1ccccc1Br,3D7,"5 µM, blood stage",inhibition,-1.58%
COCC(=O)N1CCC[C@@H](C(=O)NCc2nc(-c3ccccc3)cs2)C1,DD2,"72 h, blood stage",EC50,7 µM
COC(CNC1=CC2=NCCc3c[nH]c(c32)C1=O)c1c[nH]c2ccccc12 (centres unmarked),DD2,blood stage,IC50,0.654 µM
O=C1C(O)=C([C@H]2CC[C@H](c3ccc(Cl)cc3)CC2)C(=O)c2ccccc21,,72 h,EC50,0.00086 µM
O=C1c2[nH]cc3c2C(=NCC3)c2c(-c3ccc(O)cc3)c[nH]c21,DD2,blood stage,IC50,4.77 µM
COc1ccccc1C(=O)/C=C/c1cn(Cc2cn(-c3ccnc4cc(Cl)ccc34)nn2)c2ccccc12,3D7,"5 µM, blood stage",inhibition,56.8%
COCC(=O)N1CCC[C@H](C(=O)NCc2nc(-c3ccc(C)cc3)cs2)C1,DD2,"72 h, blood stage",EC50,0.015 µM
Cn1cc2c3c1C(=O)C(NCCc1ccc(O)cc1)=CC3=NCC2,DD2,blood stage,IC50,2.38 µM
CCOCC(=O)N1CCC[C@H](C(=O)NCc2nc(-c3ccc(C#N)cc3)cs2)C1,DD2,"72 h, blood stage",EC50,0.0058 µM
O=C(/C=C/c1cn(Cc2cn(-c3ccnc4cc(Cl)ccc34)nn2)c2ccccc12)c1ccc(Br)cc1,3D7,"5 µM, blood stage",inhibition,12.9%
NC1=CC2=NCCc3c[nH]c(c32)C1=O,DD2,blood stage,IC50,0.478 µM
CCOCC(=O)N1CCC[C@H](C(=O)NCc2nc(-c3ccccc3)cs2)C1,DD2,"72 h, blood stage",EC50,0.024 µM
O=C(/C=C/c1cn(Cc2cn(-c3ccnc4cc(Cl)ccc34)nn2)c2ccccc12)c1ccccc1Cl,3D7,"5 µM, blood stage",inhibition,42.4%
COC1=CC2=[N+](C)CCc3c[nH]c(c32)C1=O,W2,blood stage,IC50,1.52 µM
O=C(/C=C/c1cn(Cc2cn(-c3ccnc4cc(Cl)ccc34)nn2)c2ccccc12)c1ccccc1[N+](=O)[O-],3D7,"10 µM, blood stage",inhibition,26.1%
CCOC(=O)C1=C(C)NC2=C(C(=O)CC(c3ccc(Cl)c(OC)c3)C2)C1c1ccccc1Cl (centres unmarked),3D7,blood stage,EC50,~0.02 µM
